# Experimental data taken from ChEMBL document CHEMBL1143197, “Neural networks as valuable tools to differentiate between sesquiterpene lactones' inhibitory activity on serotonin release and on NF-kappaB” (J Med Chem, 2008).
# Tested on: Platelet
# Assay: Inhibition of serotonin release in bovine platelets
# Format: functional, cell-based
# Settings: Bos taurus
# Method in brief: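 Bovine platelets loaded with [14C]serotonin by incubating cattle venous blood, taken up by active transport. Platelet-rich plasma prepared at a standard platelet concentration by centrifugation and dilution, then preincubated with the sesquiterpene lactones. Adenosine diphosphate added to trigger aggregation and degranulation. Reaction stopped after 6 min with ice-cold acetylsalicylic acid. Released serotonin monitored and IC50 determined.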
row,Structure (SMILES),IC50
1,CC1=CC[C@@H](O)[C@]2(C)CC[C@@H]3[C@H](OC(=O)[C@H]3C)[C@@H]12,> 200 µM
2,C=C1[C@@H](O)C[C@@H]2[C@H](OC(=O)[C@H]2C)[C@H]2[C@H](C)C(=O)C[C@@H]12,> 454 µM
3,C=C1CC[C@@H](O)[C@]2(C)CC[C@@H]3[C@H](OC(=O)[C@H]3C)[C@@H]12,> 210 µM
4,C=C1C(=O)O[C@H]2C[C@@H](C)[C@@H]3CCC(=O)[C@@]3(C)[C@H](O)[C@H]12,60.1 µM
5,C=C1C[C@@H](O)[C@@H]2[C@H](OC(=O)[C@H]2C)[C@H]2[C@H](C)[C@@H](O)C[C@@H]12,> 488 µM
6,C[C@@H]1C(=O)O[C@H]2[C@H]1CC[C@@]1(C)O[C@@H]1CC[C@@]1(C)O[C@H]21,> 413 µM
7,"C=C1C(=O)O[C@@H]2/C=C(\C)CC[C@H]3O[C@]3(C)CC[C@@H]12 [1,10-EPOXYCOSTUNOLIDE]",121 µM
8,"C/C1=C\CC[C@@]2(C)O[C@@H]2[C@H]2OC(=O)[C@@H](C)[C@@H]2CC1 [11BETA,13-DIHYDRO-PARTHENOLIDE]",> 400 µM
9,C=C1C(=O)O[C@H]2[C@H]1CC[C@@](C)(O)[C@]13O[C@H]1[C@H]1O[C@@]1(C)[C@H]23 [ARTECANIN],> 135 µM
10,C=C1C(=O)O[C@@H]2C[C@H](C)[C@@H]3[C@@H](O)CC(=O)[C@@]3(C)C[C@H]12 [BURRODIN],251 µM
11,C=C1C(=O)O[C@@H]2[C@H]1CC[C@H](C)[C@]1(O)CCC(=O)[C@@]21C [CORONOPILIN],249 µM
12,C=C1C(=O)O[C@H]2C[C@@H](C)[C@@H]3C[C@@H](O)[C@H](O)[C@@]3(C)[C@H](O)[C@H]12 [GEIGERININ],73.4 µM
13,C=C1C(=O)O[C@@H]2C[C@@H](C)[C@@H]3C=CC(=O)[C@@]3(C)[C@@H](O)[C@H]12 [HELENALIN],4.28 µM
14,C=C(C(=O)O)[C@@H]1CC[C@@]2(C)CCC[C@@](C)(O)[C@@H]2C1 [ILICIC ACID],> 614 µM
15,C=C1C(=O)O[C@@H]2C[C@@]3(C)CCCC(=C)[C@@H]3C[C@H]12 [ISOALANTOLACTONE],> 516 µM
16,C=C1C(=O)O[C@H]2C[C@@H](C)[C@@H]3C=CC(=O)[C@@]3(C)[C@H](OC(C)=O)[C@H]12 [LINIFOLIN A],11.4 µM
17,C=C1C(=O)O[C@@H]2[C@H]1CC[C@H](C)[C@]1(O)C=CC(=O)[C@@]21C [PARTHENIN],129 µM
18,C=C1C(=O)O[C@@H]2C[C@@]3(C)C[C@@H](O)[C@H](O)C(=C)[C@@H]3C[C@H]12 [PULCHELLIN C],> 416 µM
19,C=C1CC[C@@H](O)[C@]2(C)CC[C@H]3C(=C)C(=O)O[C@@H]3[C@@H]12 [REYNOSIN],271 µM
20,C=C1C(=O)O[C@@H]2[C@H]3C(C)=CC[C@@H](O)[C@]3(C)CC[C@@H]12 [SANTAMARIN],84.9 µM
21,CC1=C2[C@H]3OC(=O)[C@@H](C)[C@@H]3CC[C@@]2(C)C=CC1=O [SANTONIN],> 568 µM
22,C=C1C(=O)O[C@@H]2C/C(C=O)=C/CC/C(C)=C/[C@@H](O)[C@H]12 [SCHKUHRIOLIDE],278 µM
23,C=C1C(=O)O[C@@H]2C[C@@]3(C)CCCC(=C)[C@]3(O)C[C@H]12 [TELEKIN],> 564 µM
24,C[C@@H]1C[C@@H]2OC(=O)[C@]3(C)[C@H]2[C@@H](OC3(C)O)[C@]2(C)C(=O)C=C[C@@H]12 (some centres undefined) [TENULIN],361 µM
25,C=C(C(=O)OC)[C@@H]1CC[C@@]2(C)CCC[C@@](C)(O)[C@@H]2C1 [VACHANIC ACID METHYLESTER],201 µM
26,C=C1C(=O)O[C@H]2C[C@H](C)[C@@H]3CC(=O)C(C)=C3C[C@H]12 [XERANTOLIDE],101 µM

# Second part, the compound after the results:
row,IC50,Structure (SMILES)
1,17.7 µM,C=C1C(=O)O[C@H]2[C@H]1[C@H](OC(=O)C1(C)OC1C)C[C@@]1(C)[C@H](O)C[C@H]3O[C@@]3(C)[C@H]21 (some centres undefined)
2,7.09 µM,C=C1C(=O)O[C@H]2[C@H]1[C@H](OC(=O)C1(C)OC1C)C[C@@]1(C)[C@H](O)CC=C(C)[C@H]21 (some centres undefined)
3,6.32 µM,C=C1C(=O)O[C@@H]2[C@H]3C(=C)[C@@H](O)C[C@H]3C(=C)C[C@H](OC(=O)[C@@]3(C)CO3)[C@@H]12
4,10.1 µM,C=C1C(=O)O[C@H]2[C@H]1[C@H](OC(=O)C1(C)OC1C)C[C@@]1(C)[C@H](O)CCC(=C)[C@H]21 (some centres undefined)
5,40.6 µM,C=C1C(=O)O[C@@H]2[C@H]3O[C@]3(C)CCC[C@H](C)CC[C@@H]12
6,9.52 µM,C=C1C(=O)O[C@H]2[C@H]1[C@H](OC(=O)C(C)(O)C(C)O)C[C@@]1(C)[C@H](O)CCC(=C)[C@H]21 (some centres undefined)
7,26.7 µM,C=C(C(=O)O[C@@H]1C[C@@]2(C)[C@H](O)CC=C(C)[C@@H]2[C@H]2OC(=O)C(=C)[C@@H]21)C(C)O (some centres undefined)
8,3.03 µM,C=C1C(=O)O[C@@H]2C3O[C@]3(C)CC/C=C(\C)CC[C@@H]12 (some centres undefined)
9,6.66 µM,C=C1C(=O)O[C@@H]2C3=C(C)CC[C@@H](O)[C@]3(C)C[C@@H](OC(=O)C3(C)OC3C)[C@@H]12 (stereo partly drawn) [1BETA-HYDROXY-8BETA-EPOXYANGELOYLOXYARBUSCULIN B]
10,5.77 µM,C=C1C(=O)O[C@@H]2/C=C(\CO)CC/C=C(\CO)C[C@H](OC(=O)C(C)C)[C@@H]12 [ALATOLIDE]
11,57.6 µM,C=C1C(=O)O[C@@H]2C[C@@]3(C)[C@H](O)CCC(=C)[C@@H]3C[C@H]12 [ASPERILIN]
12,6.06 µM,C=C1C(=O)O[C@H]2[C@H]1[C@@H](OC(=O)[C@](C)(O)CCl)CC(=C)[C@@H]1C[C@H](O)[C@](O)(CCl)[C@H]21 [CENTAUREPENSIN]
13,2.04 µM,C=C1C(=O)O[C@@H]2/C=C(/COC(C)=O)CC[C@H](OCC)C3=C[C@@H](OC3=O)[C@@H]12 [CINERENIN ACETATE]
14,3.52 µM,C=C1C(=O)O[C@@H]2/C=C(/CO)CC[C@H](OCC)C3=C[C@@H](OC3=O)[C@@H]12 [CINERENIN]
15,3.52 µM,C=C1C(=O)O[C@@H]2/C=C(\CO)CC/C=C(\C)C[C@H](OC(=O)C(=C)[C@H](O)CO)[C@@H]12 [CNICIN]
16,8.88 µM,C=C1C(=O)O[C@@H]2[C@H]1[C@@H](OC(C)=O)C[C@H](C)[C@@H]1CCC(=O)[C@@]21C [CONFERTIFLORIN]
17,8.76 µM,C=C1C(=O)O[C@H]2[C@H]1[C@H](OC(=O)[C@@]1(C)O[C@H]1C)[C@@H](OC(C)=O)/C(C(=O)OC)=C\CC[C@@]1(C)O[C@H]21 [ENHYDRIN]
18,20.9 µM,C=C(C)C(=O)O[C@@H]1C[C@@H](OC(C)=O)C(=O)CC[C@]2(C)O[C@H]2[C@@H]2OC(=O)C(COC(C)=O)=C21 [GLAUCOLIDE A]
19,22.2 µM,C=C1C(=O)O[C@H]2[C@H]1[C@@H](O)CC(=C)[C@@H]1CC(=O)[C@@H](C)[C@H]21 [GROSSHEIMIN]
20,33.5 µM,C=C1C(=O)O[C@H]2C[C@H](C)[C@@H]3C(OC(C)=O)CC(OC(C)=O)[C@@]3(C)[C@@H](O)[C@H]12 (some centres undefined) [INUCHINENOLIDE C]
21,4.68 µM,C=C1C(=O)O[C@@H]2/C=C(\C)[C@@H]3O[C@@H]3/C=C(/C(=O)OC)[C@H](O)[C@@H](OC(=O)[C@]3(C)O[C@@H]3C)[C@@H]12 [MELAMPODIN A]
22,44.1 µM,C=C1C(=O)O[C@@H]2[C@H]1CC[C@H](C)[C@]1(CCC(=O)O1)[C@@]2(C)O [PSILOSTACHYIN A]
23,9.24 µM,C=C1C(=O)O[C@H]2[C@H]1[C@@H](OC(=O)[C@]1(C)CO1)CC(=C)[C@@H]1C[C@H](O)[C@]3(CO3)[C@H]21 [REPIN]
24,10.2 µM,C=C1C(=O)O[C@@H]2/C=C(\CO)CC/C=C(\C)C[C@H](O)[C@@H]12 [SALONITENOLIDE]
25,5.82 µM,C=C1C(=O)O[C@H]2[C@H]1[C@@H](OC(=O)/C(=C/CO)CO)C/C(C)=C/CC[C@@]1(C)O[C@H]21 [STIZOLICIN]
26,27 µM,C=C1C(=O)O[C@H]2CC(=C)[C@@H](O)CC/C(C)=C/[C@@H](O)[C@H]12 [TATRIDIN B]
27,1.78 µM,C=C1C(=O)O[C@H]2/C=C(\C)[C@@H](OC(C)=O)C/C=C(\C)C[C@@H](OC(=O)C3(C)OC3C)[C@@H]12 (some centres undefined) [URSINIOLIDE A]
28,5.3 µM,C=C1C(=O)O[C@H]2/C=C(\C)[C@@H](OC(C)=O)C/C=C(\C)C[C@@H](OC(=O)C(C)(O)C(C)OC(C)=O)[C@@H]12 (some centres undefined) [URSINIOLIDE B]
